# Measured values pooled from the literature.
# Lines come from different studies, so protocols differ.
# Effect on: microbial growth
Compound,organism,test,system,MIC [µg/mL]
CCCCCCC#Cc1cncc(-c2nnc(SCc3cc([N+](=O)[O-])cc([N+](=O)[O-])c3)n2CCCN)c1,Enterobacter cloacae,broth dilution,DSM30054,> 64
Cc1ccc2[nH]nc(-c3nnc(Nc4ccc(C)c(C)c4)s3)c2c1,Serratia marcescens,,ATCC8100,123
CCCCCCC#Cc1cncc(-c2nnc(SCc3cc([N+](=O)[O-])cc([N+](=O)[O-])c3)n2CCOC2OC(CN)C(O)C2O)c1 (stereo not shown),Enterobacter cloacae,broth dilution,DSM30054,64
Cc1ccc2[nH]nc(-c3nnc(Nc4cc(Cl)cc(Br)c4)s3)c2c1,Serratia marcescens,,ATCC8100,250
Cc1ccc(N=Nc2c(N)nn3c(-c4ccco4)cc(-c4ccc(OCc5ccccc5)cc4)nc23)cc1,Enterobacter cloacae,,ATCC23355,31.3
CO/N=C(\C(=O)N[C@@H]1C(=O)N2C(C(=O)O)=CCS[C@H]12)c1csc(N)n1,Enterobacter cloacae,broth dilution,ATCC13047,2
COc1ccc(N=Nc2c(N)nn3c(-c4ccco4)cc(-c4ccc(OCc5ccccc5)cc4)nc23)cc1,Enterobacter cloacae,,ATCC23355,7.81
Cc1ccc2[nH]nc(-c3nnc(Nc4ccc(Cl)c(Br)c4)s3)c2c1,Serratia marcescens,,ATCC8100,270
Nc1nn2c(-c3ccc(Cl)cc3Cl)cc(-c3ccc(OCc4ccccc4)cc3)nc2c1N=Nc1ccc(F)cc1,Enterobacter cloacae,,ATCC23355,15.6
Cc1ccc2[nH]nc(-c3nnc(Nc4ccc([N+](=O)[O-])cc4)s3)c2c1,Serratia marcescens,,ATCC8100,56.2
C[C@@H](O)[C@H]1C(=O)N2C(C(=O)O)=C(S[C@@H]3CN[C@H](C(=O)N(C)C)C3)[C@H](C)[C@H]12,Enterobacter cloacae,broth dilution,ATCC13047,0.125
CCCCCCC#Cc1cncc(-c2nnc(SCc3cc(C(F)(F)F)cc(C(F)(F)F)c3)n2CCCN)c1,Enterobacter cloacae,broth dilution,DSM30054,> 64
Cc1ccc(-c2cc(-c3ccc(OCc4ccccc4)cc3)nc3c(N=Nc4ccc(F)cc4)c(N)nn23)cc1,Enterobacter cloacae,,ATCC23355,31.3
CCCCCCC#Cc1cncc(-c2nnc(SCc3ccc([N+](=O)[O-])cc3)n2CCCN)c1,Enterobacter cloacae,broth dilution,DSM30054,> 64
CNC(C)C1CCC(N)C(OC2C(N)CC(N)C(OC3OCC(C)(O)C(NC)C3O)C2O)O1 (stereo not shown),Enterobacter cloacae,broth dilution,ATCC13047,4
COc1ccc(N=Nc2c(N)nn3c(-c4ccc(Cl)cc4Cl)cc(-c4ccc(OCc5ccccc5)cc4)nc23)cc1,Enterobacter cloacae,,ATCC23355,62.5
